# Shown are actives, neighbours in structure and some others; about 2.4% of the full set was active somewhere.
# Apaf1 inhib – inhibitors of human Apaf-1 apoptosome. inhibition, % at 20 µM. O14727. AID 489030. actives 0.71% (n = 330,000). reconstituted apoptosome caspase-3 activity, DEVD-Rh110 fluorescence; active = inhibition of at least 40% at 20 µM;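 note: plate controls were DMSO wells for no effect and DEVD-CHO caspase inhibitor wells for full effect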
#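 Assay system – apoptosome proteins · Medium – Hepes buffer, pH 7.5 · Also added – cytochrome c with DEVD-Rh110 · Timing – 30 min compound preincubation, 50 min activation, room temperature · Detection – Rh110 fluorescence, excitation 480 nm, emission 540 nm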
# PAD4 inh – blocks human protein arginine deiminase 4; recombinant PAD4, RCA probe fluorescence polarization; inhibition, % at 6.36 µM; Q9UM07; AID 485272; actives 0.41% (n = 330,000);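 active = percent inhibition above a cutoff equal to the mean of all tested compounds plus 3 SD, cut at about 15% in these data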;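 note: 0% = PAD4 with RCA probe and DMSO and 100% = probe without PAD4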
# GSTO1 inh – blocks human GSTO1 in RBBP9 counter-screen. P78417. recombinant GSTO1, activity-based probe fluorescence polarization. inhibition, % at 5.96 µM. actives 1.1% (n = 300,000). AID 1974;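 active = inhibition above the campaign mean inhibition plus 3 SD, cut at about 35% in these data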;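 note: 0% = GSTO1-1 with DMSO and 100% = wells lacking GSTO1-1 enzyme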
# TDP2 absorb – blocks human TDP2 phosphodiesterase activity. O95551. recombinant TDP2, T5PNP hydrolysis, p-nitrophenol absorbance 415 nm. inhibition, % at 12.8 µM. actives 0.34% (n = 370,000). AID 720702;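 active = inhibition above the mean of all tested compounds plus 3 SD, set per campaign, cut at about 25% in these data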;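 note: 0% = DMSO with enzyme and 100% = buffer with substrate but no TDP2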
#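 Assay system: Recombinant human TDP2 | Quantity: 120 nM TDP2 per well | Incubation: 2 h at 37 °C | Signal: Epi absorbance | Evaluation: Percent inhibition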
# TCR CD3 inh – inhibitors of human TCR-CD3 interaction. inhibition, % at 9.4 µM. actives 0.37% (n = 360,000). TAMRA-labeled TCR probe fluorescence, biochemical; in the data active = inhibition above about 19%;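 note: recombinant mutant TCR 2C K166C tagged with TAMRA read by polarization; 0% = receptor in buffer alone and 100% = receptor with positive control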
# SIAE primary – inhibitors of human sialic acid acetylesterase SIAE; actives 0.69% (n = 370,000); AID 1053197; inhibition, % at 9.66 µM; SIAE FP-Rh probe binding, fluorescence polarization;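 active = inhibition above a cutoff: mean of compounds within the control limits plus 3 SD of those, cut at about 17% in these data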;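 note: 0% = plate median of compound wells and 100% = probe without SIAE protein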
# PAD4 confirm – PAD4 (human) inhibition, confirmed; inhibition, % at 6.36 µM; recombinant PAD4, RCA probe fluorescence polarization; shares compounds with PAD4 inh; actives 28% (n = 1,200);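 active = mean inhibition across replicates above the hit cutoff set by the earlier primary screen, cut at about 15% in these data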;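 note: inhibitors block active-site labeling by the probe so polarization falls; 0% = PAD4 with probe and DMSO and 100% = probe without PAD4 enzyme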
# Numbers without * were called inactive; · = no result given.
SMILES,Apaf1 inhib,PAD4 inh,GSTO1 inh,TDP2 absorb,TCR CD3 inh,SIAE primary,PAD4 confirm
CN1CCN(S(=O)(=O)c2cccc(C(=O)Nc3sc4c(c3-c3nc5ccccc5[nH]3)CCCC4)c2)CC1,-0.7,19.5*,33.1,-5.8,-5.0,25.2*,1.8
Cc1ccc(S(=O)(=O)Nc2ccc(Nc3ccccc3)cc2)cc1,15.0,-1.3,1.9,-2.5,-12.5,16.2,·
COc1ccccc1NC(=O)C1CCN(S(=O)(=O)c2cccs2)CC1,2.6,18.0*,·,-14.6,-4.0,-2.4,4.5
COc1ccc(Nc2nnc(SC(C(=O)Nc3cc(C)ccc3C)c3ccccc3)s2)cc1 (stereo not drawn),9.9,-1.8,1.7,-10.0,12.6,15.6,·
O=C(NCC(=O)N(c1ccccc1)C(C(=O)NC1CCCC1)c1ccncc1)c1cccs1 (stereo not drawn),0.9,-0.1,0.6,4.2,-0.4,0.6,·
CC(=O)C1=C(O)C(=O)N(CC(=O)O)C1c1ccccc1Cl (stereo not drawn),-6.3,20.2*,1.4,·,·,·,4.5
COc1cc(-c2nc3c4ccccc4nc(=S)n3[nH]2)cc(OC)c1OC,-19.5,16.2*,-2.2,12.1,0.3,-8.2,24.7*
COc1cc2c(cc1OC)C(C(=O)N(C)Cc1ccccc1)C(c1cccnc1)N(C)C2=O (stereo not drawn),-4.2,0.8,-4.0,-5.4,8.2,-2.7,·
CC1(OC(=O)c2cccs2)C(=O)C=C2C=C(C3CC3)OC=C2C1=O (stereo not drawn),-0.6,-3.4,24.0,-2.5,16.6,8.0,·
Cc1ccccc1NC(=S)N(Cc1cccnc1)Cc1ccco1,-13.9,2.4,5.5,7.4,3.5,-2.6,·
O=C(NCC(=O)N(c1cccc(F)c1)C(C(=O)NC1CCCC1)c1ccncc1)c1cccs1 (stereo not drawn),2.5,18.3*,0.0,-1.7,-9.8,-3.7,-0.2
CCC1C(=O)N=C(SCC(=O)Nc2ccc(C(=O)OC)cc2)NC1=O (stereo not drawn),-11.8,15.7*,-0.3,-9.7,-3.3,-11.7,20.9*
CCOc1ccc(NC(=O)CN(c2ccc(OCC)cc2)S(=O)(=O)c2c(C)[nH]c(=O)[nH]c2=O)cc1,-6.9,5.4,15.1,-1.7,1.8,-2.3,·
NC(=O)c1sc(=S)n2c1[nH]c(=O)c1sccc12,1.8,0.4,-183.5,5.1,-2.4,-26.0,·
Cc1ccc2nc(SCC(=O)Nc3ccc(C)c(Cl)c3)nc(=O)n2c1,19.4,-4.0,-2.8,19.9,-0.6,7.2,·
CC(C)C[C@H]1CN=C(N(C)C)N1CC(C)C,6.9,0.0,·,-3.7,-3.6,10.2,·
O=C(O)c1ccc(N2C(=O)c3ccc(C(=O)c4cccc([N+](=O)[O-])c4)cc3C2=O)cc1,5.2,-1.9,0.5,-13.5,1.0,2.0,·
O=C1CC(Nc2ccc(N3CCOCC3)cc2)C(=O)N1Cc1ccccc1 (stereo not drawn),15.7,35.5*,31.9,15.0,18.2,18.4*,-1.1
CCOC(=O)CN(C(=O)COc1nc(-c2ccccc2)cc(C)c1C#N)c1ccccc1C,8.2,19.9*,-0.5,-11.1,8.5,-2.3,-8.4
CCOC(=O)C1CCN(c2nc3ccccc3nc2C(C#N)C(=O)OC(C)C)CC1 (stereo not drawn),5.6,16.7*,3.2,3.3,-3.0,5.5,-12.6
COC(=O)c1cc(NC(=O)Cc2ccc(OC)cc2)cc(C(=O)OC)c1,15.9,21.1*,-0.7,-2.0,-0.1,-1.3,17.4*
O=C(N/N=C/c1cn(-c2cccs2)nc1-c1ccccc1)c1ccccc1O,15.1,27.2*,-28.7,-10.3,5.6,-16.8,-2.8
Oc1ccc(C[C@H]2CNC(=S)N2CC2CCCN2C[C@H](Cc2ccccc2)N2C[C@H](Cc3ccc(O)cc3)N(CCc3ccccc3)C2=S)cc1 (stereo partly drawn),·,·,·,-2.9,1.4,-46.7,·
Cc1c(NC(=O)C(C)OC(=O)c2cc(-c3cccc4ccccc34)nc3ccccc23)c(=O)n(-c2ccccc2)n1C (stereo not drawn),26.7,18.6*,7.6,0.6,8.7,-15.1,3.8
CN1CC=C2C(C#N)=C(N)C(C#N)(C#N)[C@H](c3ccoc3)[C@H]2C1,25.3,21.8*,41.4*,·,·,·,-2.3
COC(=O)c1c(NC(=O)c2ccco2)sc(C(=O)N(C)C)c1C,12.1,19.0*,10.6,-5.8,-5.3,-2.5,15.8*
COc1ccc(NC(=O)CCC(=O)OC(C(=O)c2ccccc2)c2ccccc2)cc1 (stereo not drawn),3.6,-0.7,3.2,0.1,0.9,3.0,·

# Source: PubChem BioAssay
